In brackets after ≈: the same amount, converted by molar mass. Activity calls are given as the source filed them. The calls are words filed in the database; no cut-off is given here.

Series [1] deals with Staphylococcus aureus. Nature of the series: Antibacterial activity against Staphylococcus aureus ATCC 29213 assessed as bacterial growth inhibition incubated for 16 to 18 hrs by CLSI based antibiotic susceptibility testing method. The format is functional. The conditions noted are these: time 16-18 hrs. The essentials: (§1)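 Broth microdilution in cation-adjusted Mueller-Hinton broth. Compounds were tested at […], with levofloxacin as reference and medium-only controls. Plates were incubated at 37 °C for 16-18 h. MIC was the lowest concentration with no visible growth; three independent determinations, each in duplicate.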

Series [2] relates to Mycobacterium tuberculosis. The experiment in a line: Antimycobacterial activity against Mycobacterium tuberculosis H37Rv ATCC 27294 assessed as bacterial growth inhibition incubated for 7 days by resazurin dye based broth microdilution method. The format is functional. The conditions noted are these: H37Rv ATCC 27294, 168 h, time 7 day. The method in brief:
(§2)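 Broth microdilution in Middlebrook 7H9 with 10% ADC-Tween-80 (0.2% glycerol, 0.05% Tween-80), inoculum ~10⁶ cfu/mL. Compounds came from 10 mg/mL DMSO stocks and were tested as two-fold serial dilutions at 37 °C, 7 days for M. tuberculosis H37Rv and 72 h for NTM. Growth was read visually with PrestoBlue resazurin dye; MIC was the lowest concentration preventing growth. Triplicate determinations, each in duplicate.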

The subject of series [3] is Escherichia coli. The experiment in a line: Antibacterial activity against Escherichia coli ATCC 25922 assessed as bacterial growth inhibition incubated for 16 to 18 hrs by CLSI based antibiotic susceptibility testing method. The format is functional, organism-based. The conditions noted are these: time 16-18 hrs. The method in brief: as §1
The subject of series [4] is Klebsiella pneumoniae. The experiment in a line: Antibacterial activity against Klebsiella pneumoniae BAA 1705 assessed as bacterial growth inhibition incubated for 16 to 18 hrs by CLSI based antibiotic susceptibility testing method. The format is functional, organism-based. The conditions noted are these: time 16-18 hrs. The essentials:
as §1

The subject of series [5] is Acinetobacter baumannii. The experiment in a line: Antibacterial activity against Acinetobacter baumannii BAA 1605 assessed as bacterial growth inhibition incubated for 16 to 18 hrs by CLSI based antibiotic susceptibility testing method. The format is functional, organism-based. The conditions noted are these: time 16-18 hrs. The essentials:
as §1

The subject of series [6] is Pseudomonas aeruginosa. The experiment in a line: Antibacterial activity against Pseudomonas aeruginosa ATCC 27853 assessed as bacterial growth inhibition incubated for 16 to 18 hrs by CLSI based antibiotic susceptibility testing method. The format is functional, organism-based. The conditions noted are these: time 16-18 hrs. The method in brief:
as §1

Series [7] has as its system Mycobacteroides abscessus. The experiment in a line: Antimycobacterial activity against Mycobacterium abscessus ATCC 19977 assessed as bacterial growth inhibition incubated for 72 hrs by resazurin dye based broth microdilution method. The format is functional, organism-based. The method in brief:
as §2
On the technique in general: Alamar Blue is a resazurin reagent that responds to reducing activity.

Series [8] concerns Mycolicibacterium fortuitum. The experiment in a line: Antimycobacterial activity against Mycobacterium fortuitum ATCC 6841 assessed as bacterial growth inhibition incubated for 72 hrs by resazurin dye based broth microdilution method. The format is functional, organism-based. The essentials:
as §2

The subject of series [9] is Mycobacteroides chelonae. Nature of the series: Antimycobacterial activity against Mycobacteroides chelonae ATCC 35752 assessed as bacterial growth inhibition incubated for 72 hrs by resazurin dye based broth microdilution method. The format is functional, organism-based. The essentials: as §2
Series [10] is described as follows: Cytotoxicity against African green monkey Vero cells by MTT assay. The format is toxicity, cell-based. The conditions noted are these: chlorocebus sabaeus. The essentials: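 Vero cells were seeded at ~10³ per well at 37 °C, 5% CO2. After 24 h, compounds were added at 5-100 mg/L for 72 h. […] was added for 4 h, formazan was dissolved in DMSO and read at 540 nm. CC50 was taken as the lowest concentration reducing viability by 50%; doxorubicin was the positive control; triplicate.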

Series [11] is described as follows: Selectivity index, ratio of CC50 for African green monkey Vero cells to MIC for Staphylococcus aureus ATCC 29213. The conditions noted are these: read-out: Selectivity Index. The format is toxicity, cell-based.
For series [12], the system named is Staphylococcus aureus. The experiment in a line: Antibacterial activity against methicillin-sensitive Staphylococcus aureus ATCC 29213 clinical isolate assessed as bacterial growth inhibition incubated for 16 to 18 hrs by CLSI based antibiotic susceptibility testing method. The format is functional. The conditions noted are these: time 16-18 hrs. The essentials:
as §1

Series [13] deals with Staphylococcus aureus. Nature of the series: Antibacterial activity against methicillin/ceftriaxone/meropenem/gentamycin/linezolid-resistant Staphylococcus aureus NRS10100 clinical isolate assessed as bacterial growth inhibition incubated for 16 to 18 hrs by CLSI based antibiotic susceptibility testing method. The format is functional. The conditions noted are these: time 16-18 hrs. The essentials: as §1

Series [14] relates to Staphylococcus aureus. The experiment in a line: Antibacterial activity against methicillin/ceftriaxone/meropenem/gentamycin/linezolid-resistant Staphylococcus aureus NRS10119 clinical isolate assessed as bacterial growth inhibition incubated for 16 to 18 hrs by CLSI based antibiotic susceptibility testing method. The format is functional. The conditions noted are these: time 16-18 hrs. The essentials: as §1

Series [15] concerns Staphylococcus aureus. Nature of the series: Antibacterial activity against methicillin/ceftriaxone/meropenem-resistant Staphylococcus aureus NRS10129 clinical isolate assessed as bacterial growth inhibition incubated for 16 to 18 hrs by CLSI based antibiotic susceptibility testing method. The conditions noted are these: time 16-18 hrs. The format is functional. The method in brief: as §1

For series [16], the system named is Staphylococcus aureus. The experiment in a line: Antibacterial activity against methicillin/ceftriaxone/meropenem-resistant Staphylococcus aureus NRS10186 clinical isolate assessed as bacterial growth inhibition incubated for 16 to 18 hrs by CLSI based antibiotic susceptibility testing method. The format is functional. The conditions noted are these: time 16-18 hrs. The essentials: as §1

Series [17] has as its system Staphylococcus aureus. Nature of the series: Antibacterial activity against methicillin/ceftriaxone/meropenem-resistant Staphylococcus aureus NRS10191 clinical isolate assessed as bacterial growth inhibition incubated for 16 to 18 hrs by CLSI based antibiotic susceptibility testing method. The format is functional. The conditions noted are these: time 16-18 hrs. The method in brief: as §1

Series [18] deals with Staphylococcus aureus. Nature of the series: Antibacterial activity against methicillin/ceftriaxone/meropenem-resistant Staphylococcus aureus NRS10192 clinical isolate assessed as bacterial growth inhibition incubated for 16 to 18 hrs by CLSI based antibiotic susceptibility testing method. The conditions noted are these: time 16-18 hrs. The format is functional. The method in brief: as §1

The test system of series [19] is Staphylococcus aureus. The experiment in a line: Antibacterial activity against methicillin/ceftriaxone/meropenem-resistant Staphylococcus aureus NRS10193 clinical isolate assessed as bacterial growth inhibition incubated for 16 to 18 hrs by CLSI based antibiotic susceptibility testing method. The format is functional. The conditions noted are these: time 16-18 hrs. The method in brief: as §1

For series [20], the system named is Staphylococcus aureus. The experiment in a line: Antibacterial activity against methicillin/ceftriaxone-resistant Staphylococcus aureus NRS10194 clinical isolate assessed as bacterial growth inhibition incubated for 16 to 18 hrs by CLSI based antibiotic susceptibility testing method. The format is functional. The conditions noted are these: time 16-18 hrs. The method in brief:
as §1

Series [21] deals with Staphylococcus aureus. Nature of the series: Antibacterial activity against methicillin/ceftriaxone/meropenem-resistant Staphylococcus aureus NRS10198 clinical isolate assessed as bacterial growth inhibition incubated for 16 to 18 hrs by CLSI based antibiotic susceptibility testing method. The format is functional. The conditions noted are these: time 16-18 hrs. The essentials:
as §1

The subject of series [22] is Staphylococcus aureus. The experiment in a line: Antibacterial activity against methicillin/ceftriaxone/meropenem/gentamycin/vancomycin/teicoplanin-resistant Staphylococcus aureus VRS1 clinical isolate assessed as bacterial growth inhibition incubated for 16 to 18 hrs by CLSI based antibiotic susceptibility testing method. The format is functional. The conditions noted are these: time 16-18 hrs. The essentials:
as §1

Series [23] has as its system Staphylococcus aureus. The experiment in a line: Antibacterial activity against methicillin/ceftriaxone/meropenem/vancomycin/teicoplanin-resistant Staphylococcus aureus VRS4 clinical isolate assessed as bacterial growth inhibition incubated for 16 to 18 hrs by CLSI based antibiotic susceptibility testing method. The format is functional. The conditions noted are these: time 16-18 hrs. The essentials:
as §1

Series [24] deals with Staphylococcus aureus. The experiment in a line: Antibacterial activity against methicillin/ceftriaxone/meropenem/vancomycin/teicoplanin-resistant Staphylococcus aureus VRS12 clinical isolate assessed as bacterial growth inhibition incubated for 16 to 18 hrs by CLSI based antibiotic susceptibility testing method. The conditions noted are these: time 16-18 hrs. The format is functional. The essentials: as §1

By MIC is commonly meant the lowest concentration that inhibits growth of the organism. By CC50 is commonly meant the concentration giving 50% cytotoxicity. For the compound `O=C(CCN1C(=O)c2cccc3cccc(c23)C1=O)N1CCN(C(=S)NC2CCCCC2)CC1`, the MIC in [1] is 1 µg/mL (≈ 2.09 µM); in series [2], more than 64 µg/mL; in series [12], 2 µg/mL (≈ 4.18 µM); in series [13], 4 µg/mL (≈ 8.36 µM); in series [14] it was 2 µg/mL (≈ 4.18 µM); in series [15], 2 µg/mL (≈ 4.18 µM). For the same compound, the MIC was found to be 1 µg/mL (≈ 2.09 µM) in [16]; 2 µg/mL (≈ 4.18 µM) in series [17]; 1 µg/mL (≈ 2.09 µM) in [18]; 4 µg/mL (≈ 8.36 µM) in series [19]; 2 µg/mL (≈ 4.18 µM) in series [20]; 1 µg/mL (≈ 2.09 µM) in [21]. The MIC came to 2 µg/mL (≈ 4.18 µM) in series [22], 1 µg/mL (≈ 2.09 µM) in [23] and 2 µg/mL (≈ 4.18 µM) in series [24]. Also, the “growth inhibition (GI)” value in series [3], in [4], in [5], in [6], in series [7] and in series [8] was “inactive” each time. For the same compound, the “growth inhibition (GI)” value in [9] is “inactive”. Moreover, the CC50 in series [10] was more than 50 µg/mL. Also, the selectivity ratio in series [11] was more than 50.

Take `C[C@@H](O)[C@H]1C(=O)N2C(C(=O)O)=C(S[C@@H]3CN[C@H](C(=O)N(C)C)C3)[C@H](C)[C@H]12` [MEROPENEM]: the MIC in [12] stood at 0.125 µg/mL (≈ 0.326 µM); in [13], 32 µg/mL (≈ 83.4 µM); in series [14] it was 64 µg/mL (≈ 167 µM); in series [15], 2 µg/mL (≈ 5.22 µM); in [16], 4 µg/mL (≈ 10.4 µM); in series [17], 64 µg/mL (≈ 167 µM). Also, the MIC in series [18] turned out to be 4 µg/mL (≈ 10.4 µM); in [19], 64 µg/mL (≈ 167 µM); in [20], 1 µg/mL (≈ 2.61 µM); in series [21] it was 64 µg/mL (≈ 167 µM); in series [22] it was 64 µg/mL (≈ 167 µM); in [23], 64 µg/mL (≈ 167 µM). The MIC in series [24] turned out to be 8 µg/mL (≈ 20.9 µM).

Regarding `CN[C@H](CC(C)C)C(=O)N[C@H]1C(=O)N[C@@H](CC(N)=O)C(=O)N[C@H]2C(=O)N[C@H]3C(=O)N[C@H](C(=O)N[C@H](C(=O)O)c4cc(O)cc(O)c4-c4cc3ccc4O)[C@H](O)c3ccc(c(Cl)c3)Oc3cc2cc(c3O[C@@H]2O[C@H](CO)[C@@H](O)[C@H](O)[C@H]2O[C@H]2C[C@](C)(N)[C@H](O)[C@H](C)O2)Oc2ccc(cc2Cl)[C@H]1O` [VANCOMYCIN], the minimum inhibitory concentration (MIC) in [22], in [23] and in [24] was more than 64 µg/mL throughout.

In the case of `C[C@H]1COc2c(N3CCN(C)CC3)c(F)cc3c(=O)c(C(=O)O)cn1c23` [LEVOFLOXACIN ANHYDROUS], the MIC stood at 0.063 µg/mL (≈ 0.174 µM) in [1]; 0.6 µg/mL (≈ 1.66 µM) in [2]; 0.25 µg/mL (≈ 0.692 µM) in series [12]; 0.125 µg/mL (≈ 0.346 µM) in series [13]; 16 µg/mL (≈ 44.3 µM) in series [14]; 0.25 µg/mL (≈ 0.692 µM) in series [15]. For the same compound, the MIC was found to be 4 µg/mL (≈ 11.1 µM) in series [16]; 16 µg/mL (≈ 44.3 µM) in [17]; 8 µg/mL (≈ 22.1 µM) in series [18]; 32 µg/mL (≈ 88.6 µM) in series [19]; 0.125 µg/mL (≈ 0.346 µM) in [20]; 32 µg/mL (≈ 88.6 µM) in series [21]. Moreover, the MIC in series [22] was 32 µg/mL (≈ 88.6 µM); in series [23], more than 64 µg/mL; in series [24], 32 µg/mL (≈ 88.6 µM). In addition, the “growth inhibition (GI)” value in [3], in series [4], in series [5], in [6], in series [7] and in series [8] was “inactive” throughout. In addition, in series [9], the “growth inhibition (GI)” value is “inactive”.

The record behind these values is ChEMBL document CHEMBL5385966, “Synthesis and biological evaluation of new naphthalimide-thiourea derivatives as potent antimicrobial agents active against multidrug-resistant Staphylococcus aureus and Mycobacterium tuberculosis” (RSC Med Chem, 2024).
